Source: PubChem (several laboratories)
ARNT-TACC3 inh = ARNT/TACC3 interaction disruption; inhibition, % at 9.99 µM; Q9Y6A5; AlphaScreen His-ARNT PAS-B/GST-TACC3 binding, luminescence; TACC3 fragment carries E629A point mutation; 390,000 compounds, 0.66% hits;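 active = mean inhibition of replicates at least 50% and at least half of replicates each reaching 50%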
UCH37 DUB inh = inhibitors of human deubiquitinating enzyme UCH37; AID 588478; 330,000 compounds, 0.33% hits; Q9Y5K5; inhibition, % (concentration not given with the values); purified proteasome/UCH37, Ub-AMC cleavage fluorescence;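 active = mean inhibition over replicate wells above about 20%, limit read from the data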
Target sequence (Q9Y5K5 whole entry, looked up): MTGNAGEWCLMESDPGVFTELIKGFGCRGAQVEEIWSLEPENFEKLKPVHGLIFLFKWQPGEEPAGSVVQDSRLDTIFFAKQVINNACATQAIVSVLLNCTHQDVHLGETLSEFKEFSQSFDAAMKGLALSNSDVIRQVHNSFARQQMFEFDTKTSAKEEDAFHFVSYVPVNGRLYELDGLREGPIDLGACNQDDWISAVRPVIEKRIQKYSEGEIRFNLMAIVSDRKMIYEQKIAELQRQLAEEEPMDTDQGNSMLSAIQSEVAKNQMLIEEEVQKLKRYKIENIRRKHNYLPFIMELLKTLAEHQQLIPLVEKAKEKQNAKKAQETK
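Signal – fluorescence, ex 355 nm, em 460 nm · System – Proteasome-bound UCH37 · Input – 0.15 nM proteasome as dispensed · Timing – 30 min preincubation with enzyme, 25 min cleavage at room temperature · Read-out basis – percent inhibition of cleavage signal versus uninhibited and no-proteasome wells · Medium – Tris-HCl pH 7.4 with ATP-MgCl2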
SUMO Mot1 rescue = blocks SUMOylation pathway, rescuing yeast Mot1-301 growth; S. cerevisiae Mot1-301 growth rescue, ATP luminescence, 38.5C; percent above DMSO median, 100 means doubled; growth rescue, % at 18.8 µM; 320,000 compounds, 1% hits;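 active = every valid replicate shows activation above 250% relative to neutral control wells; inactive = the rest, any valid replicate at or below 250%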
Efflux pump inh = antifungal efflux pump inhibition, Nile Red retention | 330,000 compounds, 0.44% hits | S. cerevisiae Candida pump triplex | AID 485275 | inhibition, % at 10 µM;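 active = plate passing quality check with inhibition over a set limit, or well fluorescence over plate mean plus 4 SD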;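 also: Nile Red retained in pooled yeast measured as flow cytometry median fluorescence; higher means more Nile Red kept so more efflux inhibition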
cardiac RTF act = increases calcium sensitivity of human cardiac regulated thin filaments. P19429+P45379. IANBD-labeled TnC RTF fluorescence at EC20 calcium; 0% EC20 calcium, 100% full calcium. activation, % at 7.2 µM. 340,000 compounds, 0.24% hits;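 active = activation above the mean over all tested compounds plus 3 SD, cut at about 30% in these data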;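 also: rise in fluorescence read as greater calcium sensitivity of cardiac thin filaments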
RTF Ca sens inh = cardiac RTF calcium desensitization; P19429+P45379; IANBD-labeled cardiac RTF, Ca2+ fluorescence; inhibition, % at 7.15 µM; 340,000 compounds, 0.12% hits; AID 493244;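 active = inhibition above the mean inhibition of all tested compounds plus 3 SD, cut at about 17% in these data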;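 also: assay run at fixed EC70 calcium of 1.6 mM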
Numbers stand for hits; - = inactive; . = not tested or not shown. Only some compounds are listed: those with a hit (about 2.1% of all), similar ones and a draw of the others.

SMILES	ARNT-TACC3 inh	UCH37 DUB inh	SUMO Mot1 rescue	Efflux pump inh	cardiac RTF act	RTF Ca sens inh
Nc1cc(C(=O)NN=Cc2cccc([N+](=O)[O-])c2)n[nH]c1=O	.	-	.	.	.	.
COCCn1c(C)cc(C=NNC(=O)c2cc3ccccc3cc2O)c1C	.	-	.	.	.	.
O=C(Cc1cccc([N+](=O)[O-])c1)Nc1ccc(C(=O)N2CCOCC2)cc1	-	29	-	-	-	-
COc1cc(OC)cc(C(=O)NNC(=O)C2CCCC2)c1	-	-	330.7	-	-	-
COc1ccccc1-c1cc(C(=O)NC2CCN(C)CC2)c2ccc(Cl)c(C)c2n1	-	-	-	1.6	-	-
O=C(Cn1cccc1C(=O)c1ccccc1)NCCc1ccc(Cl)cc1	-	-	314	-	-	-
O=C(Nc1nnc(-c2ccco2)o1)c1cccc(N2C(=O)CCC2=O)c1	49	-	-	-	-	-
C=CCN1C(=O)[C@H]2CCC=C[C@H]2[C@@H]1c1cccc(C)c1	-	24	.	-	-	-
COc1ccc(-c2[nH]ncc2CNCc2cc(C)n(C)n2)c(F)c1	-	-	-	-	-	-
O=C(Oc1ccc(C=NNC(=O)c2ccccn2)cc1)c1cccc(Br)c1	.	-	.	.	.	.
CCC(=O)N1CCc2cc(S(=O)(=O)CCC(=O)Nc3ccc(OC)cc3)ccc21	-	-	-	-	-	-
CN(C)Cc1c(O)ccc2cc(-c3nc4ccccc4n3C)c(=O)oc12	-	-	-	-	-	-
CCN(CC)CCCCNc1ncc2cc(-c3cc(OC)cc(OC)c3)c(NC(=O)NC(C)(C)C)nc2n1	-	-	276.9	-	-	-
Nc1ccc(Oc2ccc3c(c2)C(=O)N(CC2CCCO2)C3=O)cc1 (stereo not drawn)	-	-	284	-	-	-
O=c1c2c(-c3ccccc3)csc2ncn1/N=C/c1cccc([N+](=O)[O-])c1O	72	.	-	-	-	-
Oc1c(C(c2ccccc2)N2CCCCC2)sc2ncnn12 (stereo not drawn)	-	-	462	-	-	-
O=S(=O)(O)c1cc(O)c2c(O)c(N=Nc3cc(Cl)ccc3O)c(S(=O)(=O)O)cc2c1	69	34	-	-	-	27
O=C(O)C1Cc2[nH]cnc2C(c2ccccc2O)N1 (stereo not drawn)	82	.	-	-	-	-
CCC(CC)NC(=O)CON=Cc1ccc(Cl)cc1Cl	.	-	.	.	.	.
CCOc1ccc(CC(=O)NN=Cc2cccnc2)cc1	.	-	.	.	.	.
S=c1[nH]nc(COc2ccccc2)n1N=Cc1cccc(Cl)c1Cl	.	-	.	.	.	.
CC(=NNC(=O)Cc1ccc(Cl)cc1)c1ccccn1	.	-	.	.	.	.
Clc1ccc(Cn2ncc3c(NCc4ccccc4)ncnc32)c(Cl)c1	.	-	-	5.5	.	.
CC(=O)Nc1ccc(S(=O)(=O)NNC(=O)C(=O)NNc2ccccn2)cc1	75	-	-	-	-	-
CC(C)(C=NO)/[N+]([O-])=C/c1ccccc1C(F)(F)F	.	-	.	.	.	.
SMILES	ARNT-TACC3 inh	UCH37 DUB inh	SUMO Mot1 rescue	Efflux pump inh	cardiac RTF act	RTF Ca sens inh
CCOc1ccc(CC2S/C(=N/N=Cc3ccco3)NC2=O)cc1 (stereo not drawn)	.	-	.	.	.	.
CCN(CC)c1ccc2cc(S(=O)(=O)c3ccc(Cl)cc3)c(=O)oc2c1	.	-	-	-	253	-
CC(C)NC(=O)C(=O)NCc1ccccn1	-	-	-	-	-	-
CN(C)c1ccc(N/C=C/C(=O)C(C)(C)C)cc1	27	-	-	-	-	-
CC(C)C1C(c2ccccc2)N(C)C(c2ccccc2)CC1(O)c1ccccc1 (stereo not drawn)	-	-	379	-	-	-
COc1ccc(N2C(=O)/C(=C/N(C)C)NC2=S)cc1	-	23	-	-	-	-
COc1ccc(NC(=O)c2ccccc2NS(=O)(=O)c2ccc(C)cc2)c([N+](=O)[O-])c1	.	-	823	-	-	-
O=C1CC(c2ccccc2)CC(O)=C1C=NCCCO (stereo not drawn)	-	22	-	-	-	-
COc1cc(C(=O)Nc2ccc3nc(N4CCOCC4)sc3c2)cc(OC)c1OC	-	-	-	-	-	-
Cc1nn(-c2ccccc2)c(N2CCCC2)c1/C=C1\N=C(c2ccc(OC(C)C)cc2)OC1=O	-	-	-	-	64	-
COc1ccccc1N(CC(=O)NN=C(C)c1ccccc1O)S(=O)(=O)c1ccc(C)cc1	.	-	.	.	.	.
O=C(NN=Cc1ccncc1)c1cc(C2CC2)nc2ccccc12	.	-	.	.	.	.
Cc1cc(OCC(=O)C(C)(C)C)c2c(-c3ccccc3)cc(=O)oc2c1	-	-	297	-	-	-
O=C(CN(c1cccc([N+](=O)[O-])c1)S(=O)(=O)c1ccccc1)N1CCCCC1	-	-	340.6	-	-	-
Oc1c(CN2CCCCC2)ccc2cccnc12	89	-	.	.	-	-
CCc1ccccc1NC(=S)NN	.	.	-	-	.	.
COc1cc(/C=C2\SC(=Nc3ccccc3)NC2=O)cc(Cl)c1O	-	-	-	-	63	-
CC(C(=O)Nc1ccccc1-c1ccccc1)N1CCN(C(=O)c2ccccc2)CC1 (stereo not drawn)	-	-	-	-	-	-
O=C1c2cccc3c(N4CCCCC4)ccc(c23)C(=O)N1c1cccc(O)c1	-	-	-	-	59	-
COc1ccc(/C=N/Nc2ccccn2)cc1O	26	.	-	-	-	-
O=[N+]([O-])c1cc(-c2ccc(C(=S)N3CCOCC3)o2)ccc1Cl	-	21	-	-	-	-
CCSC1=NC(C)(C)C=C(/C=C/c2ccc(Cl)cc2Cl)N1	45.0	-	-	-	-	-
CN(C)NC(=O)c1ccc([N+](=O)[O-])s1	-	-	-	-	31	-
CCOc1ccc(OCCSc2ccc(S(=O)(=O)N3CCN(C)CC3)cn2)cc1	.	-	294.7	-	-	-
O=C1COc2ccc(-c3csc(=Nc4ccc(OC(F)F)cc4)n3CC3CCCO3)cc2N1 (stereo not drawn)	-	-	-	-	-	-
SMILES	ARNT-TACC3 inh	UCH37 DUB inh	SUMO Mot1 rescue	Efflux pump inh	cardiac RTF act	RTF Ca sens inh
CNC(=S)NN=Cc1cn(CCOc2ccccc2OC)c2ccccc12	.	-	.	.	.	.
Cc1c2n(c3ccccc13)CCC2=NO	.	-	.	.	.	.
Cc1cccc(NC(=O)CCC(=O)NN=Cc2ccco2)c1C	.	-	.	.	.	.
O=C1c2ccccc2C(=O)N1CCSc1nncs1	-	-	-	-	-	-
Cc1ccc(-c2c(C(=O)NN=Cc3c[nH]c4ccccc34)nnn2-c2nonc2N)cc1	.	-	.	.	.	.
CCN(CC)c1ccc(C=NN2CCOCC2)cc1	.	-	.	.	.	.
